# Experimental data reported in ChEMBL document CHEMBL4033712, “Synthesis and biological evaluation of new C-12(α/β)-(N-) sulfamoyl-phenylamino-14-deoxy-andrographolide derivatives as potent anti-cancer agents” (Bioorg Med Chem Lett, 2017).
# How the values were obtained:
# Format in all cases: functional
# [1] = system: NCI-H522; assay: Growth inhibition of human NCI-H522 cells incubated for 48 hrs by sulforhodamine B assay; conditions: NCI-H522, 48 h
# Summary of the method: (§1)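 NCI-60 five-dose screen at 0.01, 0.1, 1, 10 and 100 µM, 48 h incubation, sulforhodamine B end point. GI50 (50% decrease in net growth), TGI (total growth inhibition) and LC50 (net 50% loss of initial cells) taken from log concentration versus % growth inhibition curves.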
# [2] = system: SW-620; assay: Growth inhibition of human SW620 cells incubated for 48 hrs by sulforhodamine B assay; conditions: SW-620, 48 h
# Summary of the method: (§2)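 NCI 60 human tumour cell line panel, five-dose study at 0.01, 0.1, 1, 10 and 100 µM, 48 h incubation. Sulforhodamine B protein-binding dye end point. GI50 (50% decrease in net cell growth), TGI (total growth inhibition) and LC50 (net 50% loss of initial cells) read from log concentration versus % growth inhibition curves.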
# [3] = system: Hs-578T; assay: Growth inhibition of human Hs 578T cells incubated for 48 hrs by sulforhodamine B assay; summary of the method: as §1
# [4] = system: NCI-H460; assay: Growth inhibition of human NCI-H460 cells incubated for 48 hrs by sulforhodamine B assay; conditions: NCI-H460, 48 h; summary of the method: as §1
# [5] = system: OVCAR-3; assay: Growth inhibition of human OVCAR3 cells incubated for 48 hrs by sulforhodamine B assay; conditions: OVCAR-3, 48 h; summary of the method: as §1
# [6] = system: OVCAR-4; assay: Growth inhibition of human OVCAR4 cells incubated for 48 hrs by sulforhodamine B assay; conditions: OVCAR-4, 48 h; summary of the method: as §1
# [7] = system: LOX IMVI; assay: Growth inhibition of human LOXIMVI cells incubated for 48 hrs by sulforhodamine B assay; summary of the method: as §1
# [8] = system: BT-549; assay: Growth inhibition of human BT549 cells incubated for 48 hrs by sulforhodamine B assay; conditions: BT-549, 48 h; summary of the method: as §1
# [9] = system: HT-29; assay: Growth inhibition of human HT-29 cells incubated for 48 hrs by sulforhodamine B assay; conditions: HT-29, 48 h; summary of the method: as §1
# [10] = system: SK-MEL-2; assay: Growth inhibition of human SK-MEL-2 cells incubated for 48 hrs by sulforhodamine B assay; conditions: SK-MEL-2, 48 h; summary of the method: as §2
# [11] = system: T47D; assay: Growth inhibition of human T47D cells incubated for 48 hrs by sulforhodamine B assay; summary of the method: as §2
# [12] = system: OVCAR-8; assay: Growth inhibition of human OVCAR8 cells incubated for 48 hrs by sulforhodamine B assay; conditions: OVCAR-8, 48 h; summary of the method: as §1
# [13] = system: SR; assay: Growth inhibition of human SR cells incubated for 48 hrs by sulforhodamine B assay; summary of the method: as §2
# [14] = system: SF-295; assay: Growth inhibition of human SF295 cells incubated for 48 hrs by sulforhodamine B assay; conditions: SF-295, 48 h; summary of the method: as §2
# [15] = system: ACHN; assay: Growth inhibition of human ACHN cells incubated for 48 hrs by sulforhodamine B assay; summary of the method: as §1
# [16] = system: MDA-MB-468; assay: Growth inhibition of human MDA-MB-468 cells incubated for 48 hrs by sulforhodamine B assay; conditions: MDA-MB-468, 48 h; summary of the method: as §1
# [17] = system: UACC-257; assay: Growth inhibition of human UACC257 cells incubated for 48 hrs by sulforhodamine B assay; conditions: UACC-257, 48 h; summary of the method: as §2
# [18] = system: CCRF-CEM; assay: Growth inhibition of human CCRF-CEM cells incubated for 48 hrs by sulforhodamine B assay; summary of the method: as §1
# [19] = system: OVCAR-5; assay: Growth inhibition of human OVCAR5 cells incubated for 48 hrs by sulforhodamine B assay; conditions: OVCAR-5, 48 h; summary of the method: as §1
# [20] = system: PC-3; assay: Growth inhibition of human PC3 cells incubated for 48 hrs by sulforhodamine B assay; conditions: PC-3, 48 h; summary of the method: as §1
# [21] = system: HOP-92; assay: Anticancer activity against human HOP92 cells assessed as cell growth at 10 uM after 48 hrs by sulforhodamine B assay relative to control; conditions: HOP-92, 48 h, read-out: Activity
# Summary of the method: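 Single-dose NCI-60 panel screen: compound added at 10 µM and the culture incubated 48 h. The end point was read by protein staining with sulforhodamine B. The value is percent growth of treated cells relative to untreated control cells, reported as a mean graph across the panel.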
# [22] = system: A498; assay: Growth inhibition of human A498 cells incubated for 48 hrs by sulforhodamine B assay; conditions: A498, 48 h; summary of the method: as §1
# [23] = system: U-251; assay: Growth inhibition of human U251 cells incubated for 48 hrs by sulforhodamine B assay; conditions: U-251, 48 h; summary of the method: as §2
# [24] = system: HL-60(TB); assay: Growth inhibition of human HL-60(TB) cells incubated for 48 hrs by sulforhodamine B assay; conditions: HL-60, 48 h
# Summary of the method: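 NCI-60 five-dose screen at 0.01, 0.1, 1, 10 and 100 µM for 48 h, sulforhodamine B read-out. GI50 taken from log concentration versus % growth inhibition curves as the concentration giving 50% decrease in net cell growth.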
# [25] = system: M14; assay: Growth inhibition of human M14 cells incubated for 48 hrs by sulforhodamine B assay; conditions: M14, 48 h; summary of the method: as §1
# [26] = system: NCI-H322M; assay: Growth inhibition of human NCI-H322M cells incubated for 48 hrs by sulforhodamine B assay; summary of the method: as §1
# [27] = system: SNB-19; assay: Growth inhibition of human SNB19 cells incubated for 48 hrs by sulforhodamine B assay; conditions: SNB-19, 48 h; summary of the method: as §2
# [28] = system: TK-10; assay: Growth inhibition of human TK10 cells incubated for 48 hrs by sulforhodamine B assay; conditions: TK-10, 48 h; summary of the method: as §2
# [29] = read-out: LC50 (the source's name)
compound,measurement,setting,value
C=C1CC[C@@H]2[C@](C)(COC(C)=O)[C@H](OC(C)=O)CC[C@@]2(C)[C@H]1CC(Nc1ccc(S(=O)(=O)Nc2ncccn2)cc1)C1=CCOC1=O (stereo not given in full),GI50,[1],0.49 µM
same,TGI,[1],2.07 µM
same,CC50,[1]; [29],6.45 µM
same,GI50,[2],0.86 µM
same,TGI,[2],2.25 µM
same,CC50,[2]; [29],5.36 µM
same,GI50,[3],3.54 µM
same,LC50,[3],> 100 µM
same,TGI,[3],24.4 µM
same,GI50,[4],1.98 µM
same,TGI,[4],4.06 µM
same,CC50,[4]; [29],8.32 µM
same,GI50,[5],1.21 µM
same,TGI,[5],2.54 µM
same,CC50,[5]; [29],5.31 µM
same,GI50,[6],1.85 µM
same,LC50,[6],19.3 µM
same,TGI,[6],5.26 µM
same,GI50,[7],0.89 µM
same,TGI,[7],2.21 µM
same,CC50,[7]; [29],5.06 µM
same,GI50,[8],1.64 µM
same,TGI,[8],3.39 µM
same,CC50,[8]; [29],7.04 µM
same,GI50,[9],1.03 µM
same,TGI,[9],2.79 µM
same,GI50,[10],2.36 µM
same,TGI,[10],7.2 µM
same,CC50,[10]; [29],30.4 µM
same,GI50,[11],2 µM
same,TGI,[11],5.46 µM
same,CC50,[11]; [29],> 100 µM
same,GI50,[12],1.48 µM
same,TGI,[12],3.55 µM
same,CC50,[12]; [29],8.53 µM
same,GI50,[13],0.31 µM
same,TGI,[13],17.2 µM
same,CC50,[13]; [29],> 100 µM
same,GI50,[14],6.07 µM
same,TGI,[14],18.7 µM
same,CC50,[14]; [29],44.6 µM
same,GI50,[15],1.72 µM
same,TGI,[15],3.27 µM
same,CC50,[15]; [29],6.2 µM
same,GI50,[16],1.33 µM
same,TGI,[16],3.57 µM
same,GI50,[17],2.34 µM
same,TGI,[17],6.07 µM
same,CC50,[17]; [29],21.9 µM
same,GI50,[18],0.73 µM
same,TGI,[18],3.41 µM
same,CC50,[18]; [29],> 100 µM
same,GI50,[19],1.98 µM
same,LC50 (concentration causing net 50% loss of initial cells),[19],7.47 µM
same,TGI,[19],3.85 µM
same,GI50,[20],2.11 µM
same,TGI,[20],5.07 µM
same,CC50,[20]; [29],17.5 µM
same,growth at 10 µM,[21],56.3%
same,GI50,[22],12.3 µM
same,LC50 (concentration giving net 50% loss of initial cells),[22],49.9 µM
same,TGI,[22],24.7 µM
same,GI50,[23],1.74 µM
same,TGI,[23],3.28 µM
same,CC50,[23]; [29],6.17 µM
same,GI50,[24],1.3 µM
same,TGI,[24],3.64 µM
same,CC50,[24]; [29],> 100 µM
same,GI50,[25],1.44 µM
same,TGI,[25],3.98 µM
same,CC50,[25]; [29],15.9 µM
same,GI50,[26],3.12 µM
same,TGI,[26],11.1 µM
same,CC50,[26]; [29],35.6 µM
same,GI50,[27],1.63 µM
same,TGI,[27],3.76 µM
same,CC50,[27]; [29],8.65 µM
same,GI50,[28],2.77 µM
same,TGI,[28],6.03 µM
same,CC50,[28]; [29],18.3 µM
